Results on 27 compounds are retold here after ChEMBL document CHEMBL1128716, “4,5-Dihydro-3-(methanesulfonamidophenyl)-1-phenyl-1H-2,4-benzodiazepines: a novel class III antiarrhythmic agents” (J Med Chem, 1995).

For assay [1], the species on record is Oryctolagus cuniculus. The assay is described as follows: In vitro concentration at which cardiac refractoriness in rabbit is increased by 20 ms. The assay is classed as functional. Conditions: Heart. In short, it runs like this: (§1)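 Isolated hearts stimulated at twice threshold (1 mA minimum), equilibrated 45 min. ERP determined by scanning diastole with a single premature stimulus after 15 min at each of five cumulative concentrations. EC20 is the concentration raising ERP by 20 ms, estimated by linear regression of concentration–response data, in nM; n = 3–5 hearts.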

Assay [2] deals with Canis familiaris. As to the kind of experiment: Maximum increase in ERP(ms) after oral dose of the compound( 0.3 mg/kg) in mongrel dogs at a basic cycle length of 400 ms. The assay is classed as functional, Canis lupus familiaris. A digest of the protocol: (§2)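 Conscious instrumented dogs, at least 7 days after surgery, suspended in slings during normal sinus rhythm. After three baseline ERP measurements, 0.3 mg/kg given orally by gastric lavage. ERP taken every 15 min for 3 h with pacing at basic cycle lengths of 500, 400 and 250 ms. Value is the maximum ERP increase over that interval, mean ± SEM.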

The test system of assay [3] is Canis familiaris. The assay is described as follows: Maximum increase in ERP(ms) after oral dose of the compound( 0.3 mg/kg) in mongrel dogs at a basic cycle length of 250 ms. The assay is classed as functional, Canis lupus familiaris. A digest of the protocol: as §2
Assay [4] concerns Canis familiaris. As to the kind of experiment: Maximum increase in ERP(ms) after oral dose of the compound( 0.3 mg/kg) in mongrel dogs at a basic cycle length of 500 ms. The assay is classed as functional, Canis lupus familiaris. In short, it runs like this:
as §2

Assay [5] can be described thus: (§3) Displacement of [3H]BTX from sodium channel.
The target of assay [6] is Sodium channel protein type 5 subunit alpha (Homo sapiens, UniProt Q14524). As to the kind of experiment: Blockade of Na+ current in frog oocytes expressing human cardiac sodium channel (HH1). The assay is classed as cell-based, Oocyte. A digest of the protocol:
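HH1 transcripts injected into Xenopus laevis oocytes, incubated at room temperature 24–72 h. Two-microelectrode voltage clamp (3 M KCl electrodes), bath NaCl 140, KCl 2, CaCl2 1.8, MgCl2 1, HEPES 5 mM, pH 7.5, 21–23 °C. Holding −100 mV; peak current at the I–V maximum measured before and after test agent; IC50 in μM.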

Assay [7] is filed under the species Oryctolagus cuniculus. The assay is described as follows: In vitro concentration at which cardiac refractoriness in rabbit (ERP-effective refractory period) is increased by 20 ms; inactive at 1000. The assay is classed as functional. The following applies: Heart. In short, it runs like this: as §1
The subject of assay [8] is Canis familiaris. As to the kind of experiment: Prolongation of ERP(effective refractory […]) in mongrel dogs over a 3 hour interval following oral administration (0.3 mg/kg), pacing at a basic cycle length of 250 ms. The assay is classed as functional, Canis lupus familiaris. In short, it runs like this: as §2
The subject of assay [9] is Canis familiaris. As to the kind of experiment: Prolongation of ERP(effective refractory […]) in mongrel dogs over a 3 hour interval following oral administration (0.3 mg/kg), pacing at a basic cycle length of 400 ms. The assay is classed as functional, Canis lupus familiaris. In short, it runs like this:
as §2

Assay [10] concerns Canis familiaris. As to the kind of experiment: The orally dosed values in animals (0.3 mg/kg) represent the maximum increase in ERP observed over a 3 hour interval. Pacing was done at basic cycle lengths of 500 ms. The assay is classed as functional, Canis lupus familiaris. A digest of the protocol: as §2
Assay [11] can be described thus: Displacement of [3H]D-888 from canine cardiac calcium channel. The assay is classed as tissue-based, Canis lupus familiaris, Heart. A digest of the protocol: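 Canine cardiac sarcolemma vesicles (50 μg protein) with 5 nM [3H]D888 in 50 mM Tris-HCl pH 7.4, 0.1% BSA, 90 min at 25 °C, triplicate. Nonspecific binding defined with 31.6 μM (S)-verapamil. Bound ligand collected by filtration on polyethylenimine-treated filters; IC50 in μM.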
A general note: In a radioligand displacement assay an active substance lowers the binding of a labelled ligand.

The nature of assay [12]: as §3. Details: species or system Canis lupus familiaris. In short, it runs like this: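 Canine cardiac sarcolemma vesicles (50 μg protein) incubated with 5 nM [3H]BTX-B, 60 min at 37 °C, triplicate. Nonspecific binding with 0.3 mM veratridine. Filtration read-out; IC50 in μM.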
The subject of assay [13] is Canis familiaris. The assay is described as follows: Maximum increase in ERP(ms) after oral dose of the compound( 0.3 mg/kg) in mongrel dogs at a basic cycle […]. The assay is classed as functional, Canis lupus familiaris. In short, it runs like this: as §2

Structures are written as SMILES. Activity calls are given as the source filed them.

Sequence of Sodium channel protein type 5 subunit alpha (Q14524 whole entry): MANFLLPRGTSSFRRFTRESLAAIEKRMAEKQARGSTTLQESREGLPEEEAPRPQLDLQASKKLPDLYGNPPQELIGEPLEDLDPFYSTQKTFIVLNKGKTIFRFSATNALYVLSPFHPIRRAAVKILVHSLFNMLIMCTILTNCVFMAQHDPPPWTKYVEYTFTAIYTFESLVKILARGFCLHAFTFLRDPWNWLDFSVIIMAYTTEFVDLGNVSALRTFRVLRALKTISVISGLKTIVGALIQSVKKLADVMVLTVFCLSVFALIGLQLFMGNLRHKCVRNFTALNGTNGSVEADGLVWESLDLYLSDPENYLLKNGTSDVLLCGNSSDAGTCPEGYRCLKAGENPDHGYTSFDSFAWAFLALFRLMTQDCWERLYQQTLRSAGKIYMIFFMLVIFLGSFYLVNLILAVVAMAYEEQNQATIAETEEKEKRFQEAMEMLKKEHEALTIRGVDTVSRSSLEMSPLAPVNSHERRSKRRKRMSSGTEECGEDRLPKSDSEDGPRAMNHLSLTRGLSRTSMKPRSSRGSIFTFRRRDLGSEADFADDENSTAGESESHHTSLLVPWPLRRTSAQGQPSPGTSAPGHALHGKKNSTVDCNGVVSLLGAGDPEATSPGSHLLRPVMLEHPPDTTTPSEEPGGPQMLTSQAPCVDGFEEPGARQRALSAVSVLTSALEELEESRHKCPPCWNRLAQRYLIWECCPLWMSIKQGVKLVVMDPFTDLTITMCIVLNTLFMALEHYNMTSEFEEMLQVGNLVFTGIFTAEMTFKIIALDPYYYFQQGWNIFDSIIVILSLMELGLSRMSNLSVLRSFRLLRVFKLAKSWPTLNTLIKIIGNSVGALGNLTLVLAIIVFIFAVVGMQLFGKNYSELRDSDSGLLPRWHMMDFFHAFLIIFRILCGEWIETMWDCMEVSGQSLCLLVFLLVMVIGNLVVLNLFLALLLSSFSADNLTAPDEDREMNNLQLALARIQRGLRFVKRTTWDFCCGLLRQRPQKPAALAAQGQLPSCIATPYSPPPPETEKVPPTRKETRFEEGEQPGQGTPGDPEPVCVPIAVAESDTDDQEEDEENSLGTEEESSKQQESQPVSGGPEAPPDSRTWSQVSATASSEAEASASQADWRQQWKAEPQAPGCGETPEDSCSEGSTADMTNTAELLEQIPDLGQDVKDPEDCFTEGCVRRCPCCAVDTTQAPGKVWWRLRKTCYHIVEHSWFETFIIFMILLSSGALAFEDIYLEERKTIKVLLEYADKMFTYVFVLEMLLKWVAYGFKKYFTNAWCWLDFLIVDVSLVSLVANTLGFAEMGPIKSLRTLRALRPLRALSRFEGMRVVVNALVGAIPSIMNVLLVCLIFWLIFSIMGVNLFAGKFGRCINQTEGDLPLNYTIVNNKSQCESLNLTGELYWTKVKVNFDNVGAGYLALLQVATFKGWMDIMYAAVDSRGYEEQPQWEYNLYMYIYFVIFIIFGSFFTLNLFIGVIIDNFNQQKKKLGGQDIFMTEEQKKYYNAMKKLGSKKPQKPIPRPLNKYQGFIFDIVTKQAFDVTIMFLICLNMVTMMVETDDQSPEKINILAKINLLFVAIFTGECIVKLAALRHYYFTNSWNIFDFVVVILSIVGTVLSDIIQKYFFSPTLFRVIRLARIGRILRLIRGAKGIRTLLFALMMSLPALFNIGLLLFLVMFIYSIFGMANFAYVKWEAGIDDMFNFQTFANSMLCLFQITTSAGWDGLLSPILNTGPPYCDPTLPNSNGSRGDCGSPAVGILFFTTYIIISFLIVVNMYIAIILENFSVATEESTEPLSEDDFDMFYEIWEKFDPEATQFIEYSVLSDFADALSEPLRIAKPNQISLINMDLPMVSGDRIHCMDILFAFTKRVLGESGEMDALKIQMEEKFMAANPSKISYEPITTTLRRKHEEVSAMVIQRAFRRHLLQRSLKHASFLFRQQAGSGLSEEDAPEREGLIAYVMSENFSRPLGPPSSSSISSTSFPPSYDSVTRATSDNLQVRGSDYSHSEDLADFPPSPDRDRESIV

For `CN1Cc2ccccc2C(c2ccc(Cl)c(Cl)c2)N=C1OCc1ccc(NS(C)(=O)=O)cc1` (centres undefined), the EC20 (in general, the point of the concentration-response curve where the effect stands at 20%) in the assay listed under Oryctolagus cuniculus [1] amounted to 2 nM.

As to `CN1Cc2ccccc2[C@@H](c2ccc(Cl)cc2)N=C1OCc1ccc(NS(C)(=O)=O)cc1`, it took 2 nM to reach the 20% level in the assay listed under Oryctolagus cuniculus [1] (EC20).

In the assay filed under Oryctolagus cuniculus [1], `CN1Cc2ccccc2C(c2ccccc2)N=C1CCc1ccc(NS(C)(=O)=O)cc1` (centres undefined) came in with an EC20 of 20 nM.

`CN1Cc2ccccc2[C@H](c2ccc(Cl)cc2)N=C1OCc1ccc(NS(C)(=O)=O)cc1` came in with a concentration for an effect of 20% (EC20) in the assay filed under Oryctolagus cuniculus [1] of 4 nM.

For the compound `CN1Cc2ccccc2C(c2ccccc2)N=C1CCc1ccccc1NS(C)(=O)=O` (centres undefined), the EC20 in the assay filed under Oryctolagus cuniculus [1] turned out to be 500 nM.

Take `CN1Cc2ccccc2[C@@H](c2ccccc2)N=C1OCc1ccc(NS(C)(=O)=O)cc1.O=C(O)/C=C/C(=O)O`: the ERP in the assay on Canis familiaris [2] was found to be 36 ms; in the assay on Canis familiaris [3], 31 ms; in the assay with Canis familiaris [4], 40 ms. In addition, the IC50 – broadly, the concentration that gives 50% inhibition – was found to be 5200 nM in [5] and 126000 nM in assay [6]. This compound gave an EC20 in the assay filed under Oryctolagus cuniculus [1] of 1.5 nM.

Turning to `CCS(=O)(=O)Nc1ccc(CCC2=NC(c3ccccc3)c3ccccc3CN2C)cc1` (centres undefined), in the assay filed under Oryctolagus cuniculus [1], the EC20 is 100 nM.

In the case of `CN1Cc2c(NS(C)(=O)=O)cccc2C(c2ccccc2)N=C1CCc1ccccc1` (centres undefined), in the assay filed under Oryctolagus cuniculus [7], the EC20 result was “inactive”.

For the compound `CN(CCOc1ccc(NS(C)(=O)=O)cc1)CCc1ccc(NS(C)(=O)=O)cc1` [DOFETILIDE], the ERP observations in the assay on Canis familiaris [8] worked out at 21; in the assay on Canis familiaris [9], 28; with Canis familiaris [10], 30. In the assay filed under Oryctolagus cuniculus [1], this compound gave an EC20 of 2 nM.

`CN1Cc2ccccc2[C@@H](c2ccc(F)cc2F)N=C1CCc1ccc(NS(C)(=O)=O)cc1.Cl`: the ERP observations with Canis familiaris [2] is 33; with Canis familiaris [3] it was 22; in the assay with Canis familiaris [4], 33. The IC50 was 1100 nM in assay [11], 2500 nM in assay [12] and above 100000 nM in assay [6]. Besides, the 20% effect level in the assay filed under Oryctolagus cuniculus [1] (EC20) was put at 8 nM.

For the compound `CN1Cc2ccccc2[C@H](c2ccccc2)N=C1OCc1ccc(NS(C)(=O)=O)cc1.O=C(O)/C=C/C(=O)O`, the ERP observations with Canis familiaris [2] worked out at 20; in the assay on Canis familiaris [3], 18; with Canis familiaris [4], 18. Further, the IC50 in [11] is 900 nM; in [12] it was 6900 nM; in assay [6], above 30000 nM. In the assay listed under Oryctolagus cuniculus [1], this compound showed an EC20 of 4 nM.

Compound `CN1Cc2ccccc2C(c2ccc(F)cc2F)N=C1CCc1ccc(NS(C)(=O)=O)cc1` (centres undefined) had an EC20 in the assay listed under Oryctolagus cuniculus [1] of 4 nM.

Take `CN1Cc2ccccc2C(c2ccccc2)N=C1OCc1ccc(NS(C)(=O)=O)cc1` (centres undefined): the 20% effect level in the assay listed under Oryctolagus cuniculus [1] (EC20) was put at 6 nM.

In the case of `CN1Cc2ccccc2C(c2ccc(NS(C)(=O)=O)cc2)N=C1CCc1ccc(NS(C)(=O)=O)cc1` (centres undefined), the EC20 entry in the assay listed under Oryctolagus cuniculus [7] was “inactive”.

The compound `CN1Cc2ccc(NS(C)(=O)=O)cc2C(c2ccccc2)N=C1CCc1ccccc1` (centres undefined) returned an EC20 in the assay listed under Oryctolagus cuniculus [1] of 655 nM.

Compound `COc1ccc(C2N=C(OCc3ccc(NS(C)(=O)=O)cc3)N(C)Cc3ccccc32)cc1` (centres undefined) displayed a 20% effect concentration (EC20) in the assay filed under Oryctolagus cuniculus [1] of 4 nM.

Take `CN1Cc2ccccc2C(c2ccc(NS(C)(=O)=O)cc2)N=C1CCc1ccccc1` (centres undefined): in the assay listed under Oryctolagus cuniculus [1], the 20% effect concentration (EC20) was 780 nM.

`CSc1ccc([C@H]2N=C(OCc3ccc(NS(C)(=O)=O)cc3)N(C)Cc3ccccc32)cc1.Cl`: the ERP observations in the assay with Canis familiaris [2] is given as 33; in the assay on Canis familiaris [3], 28; in the assay on Canis familiaris [4] it was 33. Moreover, the results for the half-inhibitory concentration (IC50) in assay [11] and in assay [12] were 700 nM and 1000 nM, respectively. The 20% effect level in the assay filed under Oryctolagus cuniculus [1] (EC20) was put at 7 nM.

The compound `CN1Cc2ccccc2C(c2ccc(Cl)cc2)N=C1SCc1ccc(NS(C)(=O)=O)cc1` (centres undefined) displayed an EC20 in the assay filed under Oryctolagus cuniculus [1] of 5.5 nM.

Take `CSc1ccc(C2N=C(OCc3ccc(NS(C)(=O)=O)cc3)N(C)Cc3ccccc32)cc1` (centres undefined): the 20% effect concentration (EC20) in the assay listed under Oryctolagus cuniculus [1] came out at 4 nM.

In turn, `CN1Cc2ccccc2C(c2ccccc2)N=C1CCc1ccccc1` (centres undefined) came in with an EC20 in the assay filed under Oryctolagus cuniculus [1] of 60 nM.

For `CSc1ccc([C@@H]2N=C(OCc3ccc(NS(C)(=O)=O)cc3)N(C)Cc3ccccc32)cc1.Cl`, the values for the ERP observations in the assay on Canis familiaris [3], in the assay with Canis familiaris [4] and with Canis familiaris [13] were 11, 28 and 20, respectively. Moreover, the concentration for half-maximal inhibition (IC50) in assay [11] is 1100 nM; in assay [12], 3000 nM; in assay [6], above 30000 nM. In addition, the EC20 in the assay listed under Oryctolagus cuniculus [1] was 8 nM.

Consider `CN1Cc2ccccc2C(c2ccc(NS(C)(=O)=O)cc2)N=C1OCc1ccc(NS(C)(=O)=O)cc1` (centres undefined), for which the EC20 in the assay filed under Oryctolagus cuniculus [1] turned out to be 140 nM.

`CN1Cc2ccccc2[C@H](c2ccc(F)cc2F)N=C1CCc1ccc(NS(C)(=O)=O)cc1.Cl`: the figures for the ERP observations in the assay on Canis familiaris [2], with Canis familiaris [3] and in the assay with Canis familiaris [4] were 27, 21 and 28, respectively. The results for the IC50 in assay [11], in assay [12] and in assay [6] were 500 nM, 3600 nM and above 100000 nM, respectively. Further, the EC20 in the assay filed under Oryctolagus cuniculus [1] turned out to be 7 nM.

On to `CN1Cc2ccccc2C(c2ccc(Cl)cc2)N=C1CCc1ccc(NS(C)(=O)=O)cc1` (centres undefined), for which the EC20 in the assay listed under Oryctolagus cuniculus [1] came to 10 nM.

Turning to `CN1Cc2ccccc2C(c2ccccc2)N=C1CCc1ccc(NS(=O)(=O)C(F)(F)F)cc1` (centres undefined), the EC20 in the assay listed under Oryctolagus cuniculus [1] amounted to 520 nM.

Regarding `CN1Cc2ccccc2C(c2ccc(Cl)cc2)N=C1OCc1ccc(NS(C)(=O)=O)cc1` (centres undefined), the 20% effect level in the assay listed under Oryctolagus cuniculus [1] (EC20) was put at 3 nM.
